Values joined by “and” are separate entries in the source; they are usually repeats but may differ in a detail not shown here. Equal values may be shown once.
Assays:
[1] = Cmax in mouse at 10 mg/kg, PO; format: ADME, organism-based; set-up: route oral, dose 10 mg/kg; conditions: in vivo
[2] = Glutathione reactivity in human liver microsomes assessed as GSH-adduct formation at 10 uM incubated for 60 mins; format: ADME; conditions: 1 h
Homo sapiens = species on record: Homo sapiens; assay: Selectivity ratio of IC50 for JAK2 (unknown origin) to IC50 for recombinant full-length His-tagged human BTK expressed in baculovirus expression system
[3] = molecular target: T1, Tyrosine-protein kinase BTK (Homo sapiens, UniProt Q06187); assay: Inhibition of BTK in human whole blood assessed as reduction in goat anti human IgM/human IL4-stimulated CD69 cell surface expression on peripheral B cells incubated for 18 hrs by FACS analysis; format: tissue-based
[4] = AUC in mouse at 10 mg/kg, PO; format: ADME, organism-based; set-up: dose 10 mg/kg; conditions: in vivo
[5] = molecular target: T1, Tyrosine-protein kinase BTK; assay: Inhibition of BTK in human Ramos B cells assessed as reduction in goat anti human IgM-stimulated calcium flux preincubated for 1 hr followed by goat anti human IgM addition and measured for 180 secs by FLIPR assay; format: cell-based
[6] = molecular target: T1, Tyrosine-protein kinase BTK; assay: Inhibition of recombinant full-length His-tagged human BTK expressed in baculovirus expression system using fluoresceinated peptide as substrate incubated for 60 mins by fluorescence assay
[7] = Stability of the compound in human whole blood assessed drug degradation at 0.5 uM incubated for 10 mins; format: ADME, tissue-based; conditions: read-out: Drug degradation
Procedure, shortened: (§1)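 Test compound spiked into human whole blood at 0.5 µM and incubated; remaining parent tracked over time, with samples at 10 min and at 2 h.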

[8] = Stability of the compound in human whole blood assessed drug degradation at 0.5 uM incubated for 2 hrs; format: ADME, tissue-based; conditions: read-out: Drug degradation; procedure, shortened: as §1
B cell = assay: Antiproliferative activity against anti-IgM/IgG-induced human peripheral B cells; format: functional, cell-based
Procedure, shortened: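 B cell receptor stimulation of human peripheral B cells with anti-IgM/IgG (proliferation read-out), of human whole blood with anti-IgM (CD69 surface expression), and of mouse whole blood with anti-IgM/IgG (CD69 surface expression). IC50 reported as the mean of at least three determinations; for line 9 a single determination is also reported.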

T1 sequence (Q06187 whole entry): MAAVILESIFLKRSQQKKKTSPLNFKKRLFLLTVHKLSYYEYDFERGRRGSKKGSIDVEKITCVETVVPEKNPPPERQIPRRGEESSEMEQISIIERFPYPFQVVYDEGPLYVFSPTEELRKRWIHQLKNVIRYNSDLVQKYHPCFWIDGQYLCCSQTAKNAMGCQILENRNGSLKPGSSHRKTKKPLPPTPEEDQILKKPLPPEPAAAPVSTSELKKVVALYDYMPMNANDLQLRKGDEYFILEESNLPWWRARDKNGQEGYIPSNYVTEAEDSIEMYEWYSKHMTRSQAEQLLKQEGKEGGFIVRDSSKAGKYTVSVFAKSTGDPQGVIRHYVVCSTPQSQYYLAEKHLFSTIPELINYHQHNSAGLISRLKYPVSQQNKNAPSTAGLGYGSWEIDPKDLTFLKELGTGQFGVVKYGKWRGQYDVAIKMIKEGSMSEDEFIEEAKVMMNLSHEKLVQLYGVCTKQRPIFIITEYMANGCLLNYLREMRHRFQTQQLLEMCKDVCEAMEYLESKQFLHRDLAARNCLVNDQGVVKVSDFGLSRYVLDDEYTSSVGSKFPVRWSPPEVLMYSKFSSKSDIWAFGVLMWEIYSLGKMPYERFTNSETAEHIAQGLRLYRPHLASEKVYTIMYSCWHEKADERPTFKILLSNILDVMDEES

Row | Cmax [1] | Stabilty [2] | Ratio IC50 (Homo sapiens) | IC50 [3] | AUC [4] | IC50 [5] | IC50 [6] | metabolised at 10 min, 0.5 µM [7] | metabolised at 2 h, 0.5 µM [8] | Structure (SMILES) | IC50 (B cell)
1 | 3500 nM | Stable | 1400 and 1100 and 2500 | 120 nM and 78 nM and 69 nM | 23 µM·h | 12 nM and 18 nM and 13 nM |  |  |  | Cc1c(-c2ccc(C(N)=O)c3[nH]c4cc(C(C)(C)O)ccc4c23)cccc1-n1c(=O)cc2c(Cl)cccn2c1=O | 
2 |  | Unstable | 1500 | 3000 nM |  | 3.1 nM | 0.49 nM | > 85% | 100% | Cc1c(-c2ccc(C(N)=O)c3[nH]c4cc(C(C)(C)O)ccc4c23)cccc1-n1c(=O)cc2cc(Cl)ccn2c1=O | 
3 | 1300 nM |  | 1900 | 140 nM | 4 µM·h | 19 nM |  |  |  | COc1cccn2c(=O)n(-c3cccc(-c4ccc(C(N)=O)c5[nH]c6cc(C(C)(C)O)ccc6c45)c3C)c(=O)cc12 | 
4 | 1300 nM |  | 1600 | 140 nM | 3.9 µM·h | 19 nM |  |  |  | COc1ccn2c(=O)n(-c3cccc(-c4ccc(C(N)=O)c5[nH]c6cc(C(C)(C)O)ccc6c45)c3C)c(=O)cc2c1 | 
5 | 5200 nM |  | 1100 and 500 and 870 | 75 nM and 91 nM and 79 nM | 28 µM·h | 19 nM and 18 nM and 14 nM | 0.86 nM |  |  | Cc1c(-c2ccc(C(N)=O)c3[nH]c4cc(C(C)(C)O)ccc4c23)cccc1-n1c(=O)cc2c(F)cccn2c1=O | 
6 |  |  |  |  | 80 µM·h |  |  |  |  | Cc1c(-c2ccc(C(N)=O)c3[nH]c4cc(C(C)(C)O)ccc4c23)cccc1-n1cnc2ccccc2c1=O | 8 nM
